Results: ChEMBL document CHEMBL3244124, “Synthesis of 2-substituted primaquine analogues as potential antimalarials” (J Med Chem, 1978)
Calls of active or inactive are those of the source. The rule behind the calls is not given here.

Legend:
[1] = test system: Schistosoma mansoni; experiment: Antiparasitic activity against Schistosoma mansoni infected in mouse assessed as survival up to 49 days at 1280 mg/kg, sc administered through peanut oil on day 2 post infection; assay type: functional, organism-based; set-up: dose 1280 mg/kg
[2] = test system: Leishmania donovani; experiment: Potency index, ratio of glucantime to compound for antileishmanial activity against Leishmania donovani infected in hamster assessed as 90% suppression of parasitemia at 13 to 208 mg/kg/day, im bid administered 4 days measured for 8 days; assay type: functional; settings: route intramuscular
Outline: (§1)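 Hamsters infected with Leishmania donovani were assessed in an 8-day test. Seven animals per drug level received 208, 52 or 13 mg/kg/day. Percent suppression of parasites was calculated against infected, untreated controls (seven to ten animals). Glucantime index G = SD90 of Glucantime / SD90 of the new drug, where SD90 is the dose giving 90% parasite suppression.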

[3] = test system: Mus musculus; experiment: Toxicity in mouse infected with blood stage of Plasmodium berghei assessed as mortality at 320 mg/kg, sc measured on day 2; assay type: organism-based; set-up: dose 320 mg/kg, route subcutaneous; settings: in vivo
Outline: (§2)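 P. berghei-infected mice, five per group, after subcutaneous dosing. Deaths occurring 2 to 5 days after drug administration are scored as drug toxicity rather than infection.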

[4] = test system: Mus musculus; experiment: Toxicity in mouse infected with blood stage of Plasmodium berghei assessed as mortality at 640 mg/kg, sc measured on day 2; assay type: organism-based; set-up: dose 640 mg/kg, route subcutaneous; settings: in vivo; outline: as §2
[5] = test system: Plasmodium berghei; experiment: Antimalarial activity against blood stage of Plasmodium berghei infected in mouse assessed as increase in mean survival time at 640 mg/kg, sc; assay type: functional; settings: route subcutaneous
[6] = test system: Mus musculus; experiment: Toxicity in mouse infected with blood stage of Plasmodium berghei assessed as mortality at 160 mg/kg, sc measured on day 2; assay type: organism-based; set-up: route subcutaneous, dose 160 mg/kg; settings: in vivo; outline: as §2
[7] = test system: Plasmodium berghei; experiment: Antimalarial activity against blood stage of Plasmodium berghei infected in mouse assessed as increase in mean survival time at 80 mg/kg, sc; assay type: functional; settings: route subcutaneous
[8] = test system: Plasmodium berghei; experiment: Antimalarial activity against blood stage of Plasmodium berghei infected in mouse assessed as increase in mean survival time at 320 mg/kg, sc; assay type: functional; settings: route subcutaneous
[9] = test system: Plasmodium berghei; experiment: Antimalarial activity against blood stage of Plasmodium berghei infected in mouse assessed as increase in mean survival time at 160 mg/kg, sc; assay type: functional; settings: route subcutaneous
[10] = test system: Mus musculus; experiment: Toxicity in mouse infected with blood stage of Plasmodium berghei assessed as mortality at 640 mg/kg, sc measured on day 5; assay type: organism-based; set-up: dose 640 mg/kg, route subcutaneous; settings: in vivo; outline: as §2
[11] = test system: Mus musculus; experiment: Toxicity in mouse infected with blood stage of Plasmodium berghei assessed as mortality at 320 mg/kg, sc measured on day 5; assay type: organism-based; set-up: dose 320 mg/kg, route subcutaneous; settings: in vivo; outline: as §2
[12] = test system: Leishmania donovani; experiment: Antileishmanial activity against Leishmania donovani infected in hamster assessed as inhibition of parasitemia at 52 mg/kg/day, im bid administered for 4 days relative to control; assay type: functional; settings: 96 h, route intramuscular; outline: as §1
[13] = test system: Mus musculus; experiment: Toxicity in mouse infected with blood stage of Plasmodium berghei assessed as mortality at 160 mg/kg, sc measured on day 1; assay type: organism-based; set-up: dose 160 mg/kg, route subcutaneous; settings: in vivo
[14] = test system: Leishmania donovani; experiment: Potency index, ratio of glucantime to compound for antileishmanial activity against Leishmania donovani infected in hamster assessed as 90% suppression of parasitemia at 13 mg/kg/day, im bid administered 4 days measured for 8 days; assay type: functional; settings: route intramuscular; outline: as §1
[15] = test system: Plasmodium cynomolgi; experiment: Antimalarial activity against sporozoite stage of Plasmodium cynomolgi infected in rhesus monkey assessed as radical curative activity measured for 90 days; assay type: functional, organism-based
[16] = test system: Trypanosoma brucei rhodesiense; experiment: Antitrypanosomal activity against blood stage of Trypanosoma rhodesiense infected in mouse; assay type: functional, organism-based
[17] = test system: Leishmania donovani; experiment: Potency index, ratio of glucantime to compound for antileishmanial activity against Leishmania donovani infected in hamster assessed as 90% suppression of parasitemia at 208 mg/kg/day, im bid administered 4 days measured for 8 days; assay type: functional; settings: route intramuscular; outline: as §1
[18] = test system: Mus musculus; experiment: Toxicity in mouse infected with blood stage of Plasmodium berghei assessed as mortality at 640 mg/kg, sc measured on day 3; assay type: organism-based; set-up: dose 640 mg/kg, route subcutaneous; settings: in vivo; outline: as §2
[19] = test system: Mus musculus; experiment: Toxicity in mouse infected with blood stage of Plasmodium berghei assessed as mortality at 80 to 640 mg/kg, sc measured for 5 days; assay type: organism-based; set-up: dose 80-640 mg/kg, route subcutaneous; settings: in vivo, 120 h; outline: as §2
[20] = test system: Leishmania donovani; experiment: Potency index, ratio of glucantime to compound for antileishmanial activity against Leishmania donovani infected in hamster assessed as 90% suppression of parasitemia at 3.25 mg/kg/day, im bid administered 4 days measured for 8 days; assay type: functional; settings: route intramuscular

For `COc1cc(NC(C)CCCN)c2nc(N)ccc2c1.O=C(O)/C=C\C(=O)O` (stereo unspecified), the Activity [1] was “inactive” and the Ratio [2] was 0.
With `C=Cc1ccc2cc(OC)cc(NC(C)CCCN)c2n1.O=C(O)/C=C/C(=O)O` (stereo unspecified) the Activity [3] was “Toxic”, the Activity [4] was “Toxic” and the Survival [5] was 7.9 days. For the same compound, the Activity [6] was “Toxic”, the Survival [7] was 2.9 days and the Survival [8] was 5.3 days. It also gave a Survival [9] of 3.3 days.
With `COc1cc(NC(C)CCCN)c2nc(N(C)C)ccc2c1.O=C(O)/C=C/C(=O)O` (stereo unspecified) the Activity [10] was “Toxic”, the Activity [11] was “Toxic” and the inhibition in vivo at 52 mg/kg/day [12] was 99%. The Survival [7] was 4.9 days, the Survival [9] was 5.2 days and the Activity [13] was “Toxic”.
For `COc1cc(NC(C)CCCN)c2nc(OC)ccc2c1.O=C(O)/C=C\C(=O)O` (stereo unspecified), the Activity [10] was “Toxic”, the Activity [11] was “Toxic” and the Survival [7] was 6.1 days. For the same compound, the Ratio [14] was 2.4, the Activity [15] was “inactive” and the Survival [9] was 7.9 days. For the same compound, the Activity [13] was “Toxic”.
For `COc1cc(NC(C)CCCN)c2ncccc2c1` (stereo unspecified) [PRIMAQUINE], the Activity [10] was “Toxic”, the Activity [11] was “Toxic” and the Activity [6] was “Toxic”. The Ratio [2] was 0.96, the Survival [7] was 9.4 days and the Survival [9] was 10.8 days.
With `COc1cc(NC(C)CCCN)c2nc(Cl)ccc2c1.O=C(O)/C=C\C(=O)O` (stereo unspecified) the Activity [3] was “Toxic”, the Survival [5] was 5.5 days and the Activity [6] was “Toxic”. For the same compound, the Survival [7] was 1.2 days, the Activity [16] was “inactive” and the Survival [8] was 4 days. For the same compound, the Activity [15] was “inactive”, the Survival [9] was 3 days and the Ratio [17] was 0.3. The Activity [18] was “Toxic”.
In the case of `CCc1ccc2cc(OC)cc(NC(C)CCCN)c2n1.O=C(O)/C=C\C(=O)O` (stereo unspecified), the Activity [19] is reported as “Non-toxic”, the Ratio [20] is reported as 10 and the Activity [1] is reported as “inactive”. It also gave a Survival [5] of 13.9 days, a Survival [7] of 6.7 days and a Survival [8] of 9.9 days. The Activity [15] was “inactive” and the Survival [9] was 8.3 days.
